Measured values taken from ChEMBL document CHEMBL1141349, “Cytochrome P3A4 inhibitors and other constituents of Fibraurea tinctoria” (J Nat Prod, 2007).

The compounds below were run against Cytochrome P450 3A4 (Homo sapiens, UniProt P08684) (assay: Inhibition of human CYP3A4 expressed in Escherichia coli assessed as inhibition of nifedipine oxidation).
Type: ADME
Summary of the method: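 Bicistronic human CYP3A4 expressed in E. coli DH5; bacterial membrane fractions (sonication, differential centrifugation) stored at -75 °C, P450 content by CO-difference spectroscopy. Nifedipine substrate with 100 pmol P450 per incubation, 37 °C shaking waterbath; pyridine metabolite quantified by HPLC.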

Cytochrome P450 3A4, sequence (P08684 whole entry): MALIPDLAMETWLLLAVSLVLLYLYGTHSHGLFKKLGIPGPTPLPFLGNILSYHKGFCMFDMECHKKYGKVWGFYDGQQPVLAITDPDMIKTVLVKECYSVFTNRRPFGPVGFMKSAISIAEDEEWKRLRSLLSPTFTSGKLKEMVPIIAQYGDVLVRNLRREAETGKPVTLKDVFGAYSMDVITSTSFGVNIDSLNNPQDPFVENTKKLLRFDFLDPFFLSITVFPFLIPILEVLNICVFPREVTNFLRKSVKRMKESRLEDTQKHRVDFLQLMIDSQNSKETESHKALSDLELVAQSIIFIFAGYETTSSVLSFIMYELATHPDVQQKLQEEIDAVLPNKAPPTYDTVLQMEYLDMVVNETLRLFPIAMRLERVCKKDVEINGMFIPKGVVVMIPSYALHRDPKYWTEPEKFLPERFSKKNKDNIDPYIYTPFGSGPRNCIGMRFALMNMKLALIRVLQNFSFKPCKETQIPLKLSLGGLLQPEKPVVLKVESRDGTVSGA

Row | SMILES | IC50 [µM]
1 | C[C@@]12C[C@H](c3ccoc3)OC(=O)[C@@H]1CC[C@@]1(CO[C@@H]3O[C@H](CO)[C@@H](O)[C@H](O)[C@H]3O)C(=O)C=CC[C@H]12 | > 100
2 | COc1cc2c(cc1O)-c1cc3ccc(OC)c(OC)c3c[n+]1CC2 [COLUMBAMINE] | 30.6
3 | C[C@@]12[C@H]3CC=C[C@@]1(O[C@@H]1O[C@H](CO)[C@@H](O)[C@H](O)[C@H]1O)C(=O)O[C@@H]2C[C@]1(O)C(=O)O[C@H](c2ccoc2)C[C@@]31C [EPI-FIBRAURETINOSIDE A] | > 100
4 | C[C@H](C[C@@H](O)[C@](C)(O)[C@H]1CC[C@@]2(O)C3=CC(=O)[C@@H]4C[C@@H](O[C@@H]5O[C@H](CO)[C@@H](O)[C@H](O)[C@H]5O)[C@@H](O)C[C@]4(C)[C@H]3CC[C@]12C)C(C)(C)O [FIBRAURECDYSIDE A] | > 100
5 | C[C@@]12C[C@H](c3ccoc3)OC(=O)[C@@H]1[C@@H](O)C[C@]1(C)[C@H]2[C@@H]2OC(=O)[C@@]1(O)[C@H]1O[C@@H]21 [FIBRAURETIN A] | > 100
6 | C[C@@]12C[C@H](c3ccoc3)OC(=O)C1=CC[C@]1(C)[C@H]2[C@@H]2OC(=O)[C@@]1(O[C@@H]1O[C@H](CO)[C@@H](O)[C@H](O)[C@H]1O)[C@H]1O[C@@H]21 [FIBRAURINOSIDE] | > 100
7 | C[C@H](C[C@@H](O)[C@](C)(O)[C@H]1CC[C@@]2(O)C3=CC(=O)[C@@H]4C[C@@H](O)[C@@H](O)C[C@]4(C)[C@H]3CC[C@]12C)C(C)(C)O [MAKISTERONE A] | > 100

More lines, now with the values ahead:

Row | IC50 [µM] | SMILES
8 | > 100 | C[C@@]12C[C@H](c3ccoc3)OC(=O)C1=CC[C@]1(C)[C@H]2[C@H]2C=C[C@]1(O[C@@H]1O[C@H](CO)[C@@H](O)[C@H](O)[C@H]1O)C(=O)O2 [FIBLEUCINOSIDE]
9 | > 100 | C[C@@]12[C@H]3CC=C[C@]1(O[C@@H]1O[C@H](CO)[C@@H](O)[C@H](O)[C@H]1O)C(=O)O[C@@H]2C[C@]1(O)C(=O)O[C@H](c2ccoc2)C[C@@]31C [FIBRAURETINOSIDE A]
10 | 0.9 | COc1cc2c(cc1OC)-c1cc3ccc(OC)c(OC)c3c[n+]1CC2 [PALMATINE CHLORIDE]
11 | > 2.5 | COc1cc2c(cc1O)-c1cc3ccc(O)c(OC)c3c[n+]1CC2 [STEPHARANINE]
